Source: the RNAGym collection of RNA variant scans (doi:10.1126/science.aae0568)
This sample holds only a part of the variants without activity.

B1: tRNA (parent)
chain: GUUCCGUUGGCGUAAUGGUAACGCGUCUCCCUCCUAAGGAGAAGACUGCGGGUUCGAGUCCCGUACGGAACG

Variants of: B1
Assay: yeast fitness relative to wild type (ratio to wild type); higher = fitter; tRNA-Arg(CCU), competitive growth, 37 C, YPD
Procedure, shortened: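 Genotype frequency changes were the basis for Darwinian fitness relative to wild type. The frequencies came from 100-nucleotide paired-end sequencing of gene amplicons from the start population and each end population of pooled yeast strains with tRNA-Arg(CCU) gene variants at the native locus. Competition ran in YPD at 37°C for 24 hours in six replicates, genotypes needed ≥ 100 starting reads, and estimates < 0.5 were set to 0.5.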

Variant	yeast fitness
G6C A37C G67C	≤ 0.5
C22G C27G C29G C49U	≤ 0.5
G50C U54A C61A	0.676
G6A A21G C49U	0.791
U19C A20C A65U	0.55
U28A C31A A42C A45U G51A A65U	≤ 0.5
C24G U54G C55G C62U	≤ 0.5
C4U G44A C61G	≤ 0.5
G23C U47G	0.626
C4A G51C U54A G56C	≤ 0.5
G17C G51C C66U	≤ 0.5
C5U C11A C24G C27G A36U G38C U53G	≤ 0.5
U8C U13A C24U C29G C33A U47A C55U A65C A69G	≤ 0.5
C11A A20C A21G U47C G56C U64C G68C	≤ 0.5
G17A G56C G58C G63A	≤ 0.5
G9C A14C G44C U47C A57C	≤ 0.5
G6A A15G U28G A42U G48A	≤ 0.5
C5G C61G A65C	≤ 0.5
G10C C24G G50A	≤ 0.5
U8A C11U U47G	≤ 0.5
C5U C27G G68C	0.577
A14G C29G A36U C46G	≤ 0.5
U35A C60G C62G G68A	≤ 0.5
A20C C33A G39A	≤ 0.5

Variant	yeast fitness
U7A G10A A20C C29A C55G G63C	≤ 0.5
A15U C27U A65U	0.725
C4U G9A C22G A42U	0.546
A36G C61G	0.659
G6A C11U C33U U64C A70C	≤ 0.5
C11G C24U C34A A37C C55G	0.526
A45C C49G G58C	≤ 0.5
G17C U54C	0.536
U8A U28C	0.738
C5U A43U C49U	0.555
C4A C46G C60G	≤ 0.5
C24A C30U A65G C66U	≤ 0.5
G10C U28G G39A C49A	≤ 0.5
U8A C60A	≤ 0.5
C27G U28G	0.522
G23C U28C C46G C62G	≤ 0.5
C5G G39A	0.725
U2A U8A A42U G52C	≤ 0.5
U2A C30A	0.819
C24U U54A	0.624
C5U C11U G67C	0.659
G6C G51C G68C	0.562
C4G A14C G25C A45U U47A A57U	≤ 0.5
U16A G23A C33A A65G	≤ 0.5

Variant	yeast fitness
C11U A45C C49U	0.765
U2A U16G C66A	0.625
A15C A42G C49A G56C G67U	≤ 0.5
A20C U59A A65C A70C	≤ 0.5
G38C A40U C61G	≤ 0.5
U7A C34A G56C G68C	≤ 0.5
U8C A65U A69C	0.615
C30G C55U	0.622
C5A A57G C61U	≤ 0.5
U2C U26C C55A	0.732
G44A G51C	0.572
A45U A65G G68A	0.73
A21C C62G A65C	≤ 0.5
G6A A42G	0.848
C11A G12A U16A G23C	≤ 0.5
U13C U16G A43U	1.02
C27A U28A G41A G48A	0.75
G25C G48A G68A	0.564
C4A C31G	0.758
U3A C4A U8C C29G A37C	0.581
U8A C11U U47G G67A	≤ 0.5
G18A G50C C55G C62A	0.561
G6A U19G G52A	0.606
G12A C46G A70G	0.703

Variant	yeast fitness
C5U A14G U26C	0.662
G9C U16G A70U	≤ 0.5
G10A A37U G67C	0.587
G12A C34G	0.644
U16G C29U C31A A57C G67C	≤ 0.5
A40G A65C	0.858
G23A C24G A37C	0.506
C62G U64A	0.695
C30G A40C U64A	0.565
C4A C29G C34G	0.782
U7A G10C C22U C27G	0.577
U3A A20G C22U	0.584
A45G C62A A69C	0.595
C5A A21G C22G C27A C33U A40U C55G	≤ 0.5
U3A U8A C27G	≤ 0.5
A43U G67U	0.87
U7C A14C G63C	0.573
U16A C27G A65C	0.585
C5A C33U	0.603
U7A C22G C30U A37G C55A	≤ 0.5
C4G C24U	0.993
C5U U28A A69C	0.541
A42C U47C G63A	0.692
G12A C30U C46G	≤ 0.5

Variant	yeast fitness
C24G G25A A45G C60A	≤ 0.5
C5G G6A U26C G52A	0.619
C5G G25A G48A C61G	≤ 0.5
A40G C46U U64C	0.607
U7G A14G U35G A43G U59A	0.669
U7C C33A C49A	≤ 0.5
U26C C46G	0.894
G38A G67A	0.881
C29A C30U G48A G50A	≤ 0.5
A42C C55G	0.612
C11G A43U A45G U47C	≤ 0.5
A57C U64C	0.564
A15G U32A G38A C49U	≤ 0.5
C24A C34U C49A A65U	≤ 0.5
G23C G39C A42U G52U U53A	≤ 0.5
G39U A40C C66A A69U	0.642
C22U A45C G50A G67C A69C	≤ 0.5
G41A C49U A70U	0.708
C5G G23A A43U A65G G68A	≤ 0.5
C11A G38A	0.579
C5G A42G U64G	0.637
G9A C34A A45C	0.541
G9A U16G A42C	0.955
C34G A40G	0.642

Variant	yeast fitness
U28C A36C	0.579
G18A C30G G41C	≤ 0.5
U19C C29G A40C	≤ 0.5
C61G A65G	0.713
A14G U53G G56A C61U	0.656
A43G U47A C49A	0.531
C5A A14G C55A A70U	≤ 0.5
U8G G9C U54G	≤ 0.5
C5G A37U C46U	0.536
G18A A36C G48A	≤ 0.5
U8C A40C C62G	≤ 0.5
U13A U59C C66A	≤ 0.5
A15G A20G G48A	0.738
U13G G39C	0.735
C34U C61A	0.563
G6C U7C C34G C55U	≤ 0.5
C5A G41A A57G	0.545
U2C U35C	0.829
C4U A20U U28C C61G	≤ 0.5
C27A A45G G48C	≤ 0.5
C4G A21G A45U C49U U64C C66U	≤ 0.5
G10A C24G C62U	0.54
C5G U8C G18C C61U A65C	≤ 0.5
G9C A14G C29U A36C A45G G67U	≤ 0.5

Variant	yeast fitness
U2C U19A C24U G38A U54C C66A	≤ 0.5
U3A C4U C61G G63C	≤ 0.5
C24A U59C	0.553
C5G A42U A57U U59A A69C	≤ 0.5
C4U C11U G25C G41A	0.706
G6A G68U	0.934
G50C G68C	0.715
G17C U19A C24G U26A C34U	≤ 0.5
C30U C46U A70G	0.601
C49G G50A G68C A69G	≤ 0.5
U19G G68C	0.802
C5G G17C C55U	≤ 0.5
A21G A45C A69U	0.762
C4A U32C	0.912
C4U G68U	0.888
C22U U54C C66G	≤ 0.5
C5A U47C A70G	0.705
G38C C60U	0.571
A21U G39A C66U	0.55
C29A C30U	0.689
C5G U59G G63A	0.526
G9A C34U C61G	0.521
C5U A21U C31G A37C C66U	0.51
